Experimental findings from ChEMBL document CHEMBL5244270, “Selective Inhibitors of G2019S-LRRK2 Kinase Activity” (J Med Chem, 2020) are described below.

T1 sequence (Q5S007 whole entry G2019S): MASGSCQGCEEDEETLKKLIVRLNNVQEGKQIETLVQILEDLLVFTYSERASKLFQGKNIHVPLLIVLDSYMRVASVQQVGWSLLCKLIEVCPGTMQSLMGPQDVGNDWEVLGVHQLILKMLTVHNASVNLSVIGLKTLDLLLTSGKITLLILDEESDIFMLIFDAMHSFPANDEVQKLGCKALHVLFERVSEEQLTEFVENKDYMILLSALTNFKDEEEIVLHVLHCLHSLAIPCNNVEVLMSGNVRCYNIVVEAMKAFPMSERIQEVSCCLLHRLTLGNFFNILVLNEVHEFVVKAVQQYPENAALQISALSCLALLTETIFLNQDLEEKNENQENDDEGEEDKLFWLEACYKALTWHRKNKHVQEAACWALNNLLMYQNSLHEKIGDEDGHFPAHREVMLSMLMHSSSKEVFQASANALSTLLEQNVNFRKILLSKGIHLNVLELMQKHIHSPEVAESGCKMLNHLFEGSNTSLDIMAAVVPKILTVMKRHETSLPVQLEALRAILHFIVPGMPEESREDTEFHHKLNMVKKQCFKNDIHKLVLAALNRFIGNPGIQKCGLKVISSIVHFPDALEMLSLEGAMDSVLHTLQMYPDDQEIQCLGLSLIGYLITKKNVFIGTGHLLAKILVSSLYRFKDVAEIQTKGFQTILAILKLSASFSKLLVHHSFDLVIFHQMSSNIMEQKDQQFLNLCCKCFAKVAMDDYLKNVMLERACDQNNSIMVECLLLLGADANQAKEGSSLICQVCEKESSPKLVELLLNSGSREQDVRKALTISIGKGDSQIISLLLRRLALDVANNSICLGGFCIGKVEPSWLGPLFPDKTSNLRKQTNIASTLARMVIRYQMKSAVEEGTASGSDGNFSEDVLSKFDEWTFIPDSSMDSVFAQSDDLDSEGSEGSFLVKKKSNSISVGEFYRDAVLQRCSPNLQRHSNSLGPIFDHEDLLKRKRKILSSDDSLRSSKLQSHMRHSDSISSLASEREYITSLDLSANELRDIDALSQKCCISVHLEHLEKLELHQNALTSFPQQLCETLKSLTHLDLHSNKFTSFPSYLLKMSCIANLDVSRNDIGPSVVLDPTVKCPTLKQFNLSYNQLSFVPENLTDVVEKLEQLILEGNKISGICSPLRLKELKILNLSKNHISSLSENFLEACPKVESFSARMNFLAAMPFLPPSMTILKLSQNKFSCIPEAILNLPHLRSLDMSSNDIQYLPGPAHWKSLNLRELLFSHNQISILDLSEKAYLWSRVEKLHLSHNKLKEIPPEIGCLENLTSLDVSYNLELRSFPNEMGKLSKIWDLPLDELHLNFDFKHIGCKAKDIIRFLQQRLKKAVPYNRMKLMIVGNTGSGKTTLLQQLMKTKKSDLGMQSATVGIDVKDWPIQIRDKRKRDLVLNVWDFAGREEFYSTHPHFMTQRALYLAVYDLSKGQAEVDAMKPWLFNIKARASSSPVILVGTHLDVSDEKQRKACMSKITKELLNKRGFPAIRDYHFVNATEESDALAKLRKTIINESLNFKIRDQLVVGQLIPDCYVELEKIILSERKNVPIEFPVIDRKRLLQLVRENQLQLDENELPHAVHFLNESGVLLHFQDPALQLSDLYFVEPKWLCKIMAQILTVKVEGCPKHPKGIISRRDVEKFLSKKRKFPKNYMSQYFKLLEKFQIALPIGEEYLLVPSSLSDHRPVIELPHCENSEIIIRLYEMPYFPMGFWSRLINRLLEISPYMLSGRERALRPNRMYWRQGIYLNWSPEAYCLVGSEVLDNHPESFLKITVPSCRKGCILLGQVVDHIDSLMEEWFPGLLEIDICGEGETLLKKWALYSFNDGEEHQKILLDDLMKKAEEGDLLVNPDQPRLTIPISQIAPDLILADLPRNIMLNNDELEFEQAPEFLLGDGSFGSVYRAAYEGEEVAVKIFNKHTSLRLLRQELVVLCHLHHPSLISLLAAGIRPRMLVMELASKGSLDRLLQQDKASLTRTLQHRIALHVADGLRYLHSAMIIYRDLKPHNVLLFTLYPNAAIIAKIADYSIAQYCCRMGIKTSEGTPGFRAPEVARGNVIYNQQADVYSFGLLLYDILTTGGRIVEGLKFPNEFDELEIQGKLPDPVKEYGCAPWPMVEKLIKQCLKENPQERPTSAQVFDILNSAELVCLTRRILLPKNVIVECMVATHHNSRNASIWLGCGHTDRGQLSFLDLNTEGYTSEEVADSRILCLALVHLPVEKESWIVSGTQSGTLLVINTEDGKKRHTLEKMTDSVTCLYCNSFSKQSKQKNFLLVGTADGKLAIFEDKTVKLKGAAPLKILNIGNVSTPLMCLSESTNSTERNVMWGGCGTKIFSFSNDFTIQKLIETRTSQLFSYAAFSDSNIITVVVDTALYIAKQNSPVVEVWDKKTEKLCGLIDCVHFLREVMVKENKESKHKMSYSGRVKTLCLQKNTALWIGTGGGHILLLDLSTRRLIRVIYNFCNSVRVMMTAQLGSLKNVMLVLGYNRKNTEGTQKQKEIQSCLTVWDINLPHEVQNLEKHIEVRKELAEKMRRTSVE
T2 sequence (Q5S007 whole entry): as the sequence (Q5S007 whole entry G2019S) above, with S2019G counted along it

The target of one test is T1, Leucine-rich repeat serine/threonine-protein kinase 2 (Homo sapiens, UniProt Q5S007, G2019S). The test can be described thus: Inhibition of human LRRK2 G2019S mutant expressed in HEK293 cells assessed as reduction in pS1292 phosphorylation incubated for 2 hrs by MSD analysis. The format is cell-based. Summed up:
(§1)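 HEK293 cells stably expressing WT or G2019S LRRK2 (30−50K/well, DMEM with 1% serum) were treated for 2 h at 37 °C and lysed with phosphatase inhibitors. LRRK2 was captured on anti-LRRK2-coated MSD plates overnight at 4 °C. Detection used rabbit anti-pS1292 (1:400) and Sulfo-Tag anti-rabbit, with an electrochemiluminescence read-out. IC50 is the geometric mean of at least two independent experiments.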
Usually IC50 stands for the concentration needed to halve the response being measured. For `CC1=C(C(=O)Nc2ccc3[nH]nc(C)c3c2)[C@@H](C)n2nnnc2N1C`, the half-maximal inhibitory concentration (IC50) is 19 nM.
The same measure, in the same setting: under `CC1=C(C(=O)Nc2ccc3[nH]ncc3c2)[C@@H](C)n2nnnc2N1C` stands 104 nM; under `CC1=C(C(=O)Nc2ccc3[nH]nc(-c4ccccc4)c3c2)C(C)(C)n2nnnc2N1C`, 1.7 nM; under `CC1=C(C(=O)Nc2ccc3[nH]nc(-c4ccnc(N5CCOCC5)c4)c3c2)C(C)(C)n2nnnc2N1C`, 1 nM.

The species entered for a further test is Homo sapiens. The test can be described thus: Selectivity ratio of IC50 for inhibition of N-terminal GST-fused human wild type LRRK2 to IC50 for inhibition of N-terminal GST-fused human […] mutant. Summed up: (§2)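 Purified truncated LRRK2, WT or G2019S, at 2 nM nominal was preincubated with inhibitor for 15 min. LRRKtide (0.4 μM) and ATP (25 μM) were then added for 1 h. The reaction was stopped with 10 mM EDTA plus 2 nM Tb-anti-pLRRKtide antibody, and TR-FRET was read. IC50 is the geometric mean of at least two independent experiments.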
Consider `CC1=C(C(=O)Nc2ccc3[nH]nc(C)c3c2)[C@@H](C)n2nnnc2N1C`, for which the Ratio IC50 amounted to 24.
Consider `CC1=C(C(=O)Nc2ccc3[nH]ncc3c2)[C@@H](C)n2nnnc2N1C`, for which the Ratio IC50 stood at 43.
`CC1=C(C(=O)Nc2ccc3[nH]nc(-c4ccccc4)c3c2)C(C)(C)n2nnnc2N1C`: the Ratio IC50 is greater than 33.
For `CC1=C(C(=O)Nc2ccc3[nH]nc(-c4ccnc(N5CCOCC5)c4)c3c2)C(C)(C)n2nnnc2N1C`, the Ratio IC50 was greater than 1.5.

The next test has as its target T1, Leucine-rich repeat serine/threonine-protein kinase 2. In words: Inhibition of human LRRK2 G2019S mutant expressed in HEK293 cells assessed as reduction in pSer935 phosphorylation incubated for 2 hrs by immunoblotting analysis. The format is cell-based. The procedure, abridged:
(§3)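 HEK293 cells stably expressing WT or G2019S LRRK2 (100 000/well, EMEM with 1% FBS) were dosed about 24 h after plating, for 2 h. They were lysed in 1% SDS Tris buffer with protease and phosphatase inhibitors, and lysates were heated at 65 °C for 10 min. pThr73-Rab10, total Rab10, pS935 and total LRRK2 were quantified by immunoblot. IC50 is the geometric mean of at least two independent experiments.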
Background: In western blotting, separated proteins are transferred to a membrane and probed.
As for `CC1=C(C(=O)Nc2ccc3[nH]nc(C)c3c2)[C@@H](C)n2nnnc2N1C`, the half-maximal inhibitory concentration (IC50) is 106 nM.
The same measure, in the same setting: the result for `CC1=C(C(=O)Nc2ccc3[nH]nc(-c4ccccc4)c3c2)C(C)(C)n2nnnc2N1C` reads 2.5 nM; that for `CC1=C(C(=O)Nc2ccc3[nH]nc(-c4ccnc(N5CCOCC5)c4)c3c2)C(C)(C)n2nnnc2N1C`, 1.5 nM.

The species entered for a further test is Homo sapiens. The test can be described thus: Selectivity ratio of IC50 for inhibition of human wild type LRRK2 expressed in HEK293 cells assessed as reduction in pSer935 phosphorylation to IC50 for inhibition of human LRRK2 G2019S mutant expressed in HEK293 cells assessed as reduction in pSer935 phosphorylation. The format is cell-based. The procedure, abridged:
(§4)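 Stably transfected HEK293 cells expressing human WT or G2019S LRRK2 were seeded at 5K/well in DMEM with 1% serum on poly-D-lysine plates. Inhibitor in DMSO was added for 2 h at 37 °C. pS935 was detected by an HTRF kit. IC50 is the geometric mean of at least two independent experiments.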
In the case of `CC1=C(C(=O)Nc2ccc3[nH]nc(C)c3c2)[C@@H](C)n2nnnc2N1C`, the Ratio IC50 is 82.
Still for that read-out and setting: under `CC1=C(C(=O)Nc2ccc3[nH]nc(-c4ccccc4)c3c2)C(C)(C)n2nnnc2N1C` stands 837.
Same read-out and setting: the result for `CC1=C(C(=O)Nc2ccc3[nH]nc(-c4ccnc(N5CCOCC5)c4)c3c2)C(C)(C)n2nnnc2N1C` reads 173.

A further test is filed under the species Homo sapiens. The test can be described thus: Selectivity ratio of IC50 for inhibition human wild type LRRK2 expressed in human HEK293 assessed as Rab10 substrate phosphorylation at Threonine 73 residue to IC50 for inhibition of human LRRK2 G2019S mutant expressed in human HEK293 assessed as Rab10 substrate phosphorylation at Threonine 73 residue. The procedure, abridged:
as §3
Regarding `CC1=C(C(=O)Nc2ccc3[nH]nc(C)c3c2)[C@@H](C)n2nnnc2N1C`, the Ratio IC50 came to 71.
As for `CC1=C(C(=O)Nc2ccc3[nH]nc(-c4ccccc4)c3c2)C(C)(C)n2nnnc2N1C`, the Ratio IC50 came to 344.
For the compound `CC1=C(C(=O)Nc2ccc3[nH]nc(-c4ccnc(N5CCOCC5)c4)c3c2)C(C)(C)n2nnnc2N1C`, the Ratio IC50 turned out to be 101.

For a further test, the target named is T2, Leucine-rich repeat serine/threonine-protein kinase 2 (Homo sapiens, UniProt Q5S007). The test can be described thus: Inhibition of human wild type LRRK2 expressed in HEK293 cells assessed as reduction in pSer935 phosphorylation incubated for 2 hrs by immunoblotting analysis. The format is cell-based. Summed up:
as §3
Regarding `CC1=C(C(=O)Nc2ccc3[nH]nc(C)c3c2)[C@@H](C)n2nnnc2N1C`, the IC50 is 8740 nM.
As to `CC1=C(C(=O)Nc2ccc3[nH]nc(-c4ccccc4)c3c2)C(C)(C)n2nnnc2N1C`, the IC50 was found to be 2090 nM.
As to `CC1=C(C(=O)Nc2ccc3[nH]nc(-c4ccnc(N5CCOCC5)c4)c3c2)C(C)(C)n2nnnc2N1C`, the IC50 was found to be 259 nM.

Another test is filed under the species Homo sapiens. The test can be described thus: Selectivity ratio of IC50 for inhibition of human wild type LRRK2 expressed in HEK293 cells to IC50 for inhibition of human LRRK2 G2019S mutant expressed in HEK293. The format is cell-based. The procedure, abridged:
as §3
`CC1=C(C(=O)Nc2ccc3[nH]nc(C)c3c2)[C@@H](C)n2nnnc2N1C`: the Ratio IC50 amounted to 113.
Same read-out and setting: under `CC1=C(C(=O)Nc2ccc3[nH]ncc3c2)[C@@H](C)n2nnnc2N1C` stands greater than 53.
Same read-out and setting: under `CC1=C(C(=O)Nc2ccc3[nH]nc(-c4ccccc4)c3c2)C(C)(C)n2nnnc2N1C` stands 339; under `CC1=C(C(=O)Nc2ccc3[nH]nc(-c4ccnc(N5CCOCC5)c4)c3c2)C(C)(C)n2nnnc2N1C`, 132.

A further test concerns the target T2, Leucine-rich repeat serine/threonine-protein kinase 2. The test can be described thus: Inhibition of human wild type LRRK2 expressed in HEK293 cells assessed as reduction in pS1292 phosphorylation incubated for 2 hrs by MSD analysis. Type of test: cell-based. Summed up: as §1
In the case of `CC1=C(C(=O)Nc2ccc3[nH]nc(C)c3c2)[C@@H](C)n2nnnc2N1C`, the half-inhibitory concentration (IC50) was 380 nM.
Still for that read-out and setting: under `CC1=C(C(=O)Nc2ccc3[nH]ncc3c2)[C@@H](C)n2nnnc2N1C` stands 2180 nM; under `CC1=C(C(=O)Nc2ccc3[nH]nc(-c4ccccc4)c3c2)C(C)(C)n2nnnc2N1C`, 117 nM; under `CC1=C(C(=O)Nc2ccc3[nH]nc(-c4ccnc(N5CCOCC5)c4)c3c2)C(C)(C)n2nnnc2N1C`, 33.7 nM.

For another test the target is unchanged. In words: Inhibition of human wild type LRRK2 expressed in HEK293 cells assessed as reduction in pSer935 phosphorylation incubated for 2 hrs by HTRF analysis. Type of test: cell-based. Summed up:
as §4
On the technique in general: TR-FRET usually uses a lanthanide donor and a delayed reading to cut background.
As for `CC1=C(C(=O)Nc2ccc3[nH]nc(C)c3c2)[C@@H](C)n2nnnc2N1C`, the IC50 worked out at 5220 nM.
Regarding `CC1=C(C(=O)Nc2ccc3[nH]ncc3c2)[C@@H](C)n2nnnc2N1C`, the IC50 was greater than 10000 nM.
With `CC1=C(C(=O)Nc2ccc3[nH]nc(-c4ccccc4)c3c2)C(C)(C)n2nnnc2N1C`, the IC50 amounted to 1060 nM.
For the compound `CC1=C(C(=O)Nc2ccc3[nH]nc(-c4ccnc(N5CCOCC5)c4)c3c2)C(C)(C)n2nnnc2N1C`, the IC50 was found to be 145 nM.

A further test has the same target. In words: Inhibition human wild type LRRK2 expressed in human HEK293 assessed as Rab10 substrate phosphorylation at Threonine 73 residue incubated for 2 hrs by immunoblotting analysis. Type of test: cell-based. Summed up: as §3
`CC1=C(C(=O)Nc2ccc3[nH]nc(C)c3c2)[C@@H](C)n2nnnc2N1C`: the IC50 was found to be 9740 nM.
With `CC1=C(C(=O)Nc2ccc3[nH]nc(-c4ccccc4)c3c2)C(C)(C)n2nnnc2N1C`, the IC50 was 3920 nM.
Consider `CC1=C(C(=O)Nc2ccc3[nH]nc(-c4ccnc(N5CCOCC5)c4)c3c2)C(C)(C)n2nnnc2N1C`, for which the IC50 came out at 473 nM.

The next test has the same target. The test can be described thus: Inhibition of N-terminal GST-fused human wild type LRRK2 using fluorescein-labeled LRRKtide as substrate preincubated for 15 mins followed by substrate addition and measured after 1 hr by TR-FRET assay. Summed up: as §2
`CC1=C(C(=O)Nc2ccc3[nH]nc(C)c3c2)[C@@H](C)n2nnnc2N1C`: the midpoint of inhibition, the IC50, lay at 20 nM.
Regarding `CC1=C(C(=O)Nc2ccc3[nH]ncc3c2)[C@@H](C)n2nnnc2N1C`, half-maximal inhibition (IC50) was put at 71 nM.
On to `CC1=C(C(=O)Nc2ccc3[nH]nc(-c4ccccc4)c3c2)C(C)(C)n2nnnc2N1C`, for which the IC50 amounted to 6.6 nM.
Still for that read-out and setting: under `CC1=C(C(=O)Nc2ccc3[nH]nc(-c4ccnc(N5CCOCC5)c4)c3c2)C(C)(C)n2nnnc2N1C` stands 0.3 nM.

Another test deals with T1, Leucine-rich repeat serine/threonine-protein kinase 2. The test can be described thus: Inhibition human LRRK2 G2019S mutant expressed in human HEK293 assessed as Rab10 substrate phosphorylation at Threonine 73 residue incubated for 2 hrs by immunoblotting analysis. Type of test: cell-based. Summed up: as §3
As to `CC1=C(C(=O)Nc2ccc3[nH]nc(C)c3c2)[C@@H](C)n2nnnc2N1C`, the IC50 came out at 137 nM.
Same read-out and setting: under `CC1=C(C(=O)Nc2ccc3[nH]nc(-c4ccccc4)c3c2)C(C)(C)n2nnnc2N1C` stands 11.4 nM; under `CC1=C(C(=O)Nc2ccc3[nH]nc(-c4ccnc(N5CCOCC5)c4)c3c2)C(C)(C)n2nnnc2N1C`, 4.7 nM.

For a further test the target is unchanged. The test can be described thus: Inhibition of human LRRK2 G2019S mutant expressed in HEK293 cells assessed as reduction in pSer935 phosphorylation incubated for 2 hrs by HTRF analysis. Type of test: cell-based. The procedure, abridged: as §4
As for `CC1=C(C(=O)Nc2ccc3[nH]nc(C)c3c2)[C@@H](C)n2nnnc2N1C`, the half-maximal inhibitory concentration (IC50) amounted to 46.1 nM.
On the same count and under the same terms, under `CC1=C(C(=O)Nc2ccc3[nH]ncc3c2)[C@@H](C)n2nnnc2N1C` stands 189 nM; under `CC1=C(C(=O)Nc2ccc3[nH]nc(-c4ccccc4)c3c2)C(C)(C)n2nnnc2N1C`, 3.1 nM; under `CC1=C(C(=O)Nc2ccc3[nH]nc(-c4ccnc(N5CCOCC5)c4)c3c2)C(C)(C)n2nnnc2N1C`, 1.1 nM.

Another test shares this target. In words: Inhibition of N-terminal GST-fused human LRRK2 G2019S mutant using fluorescein-labeled LRRKtide as substrate preincubated for 15 mins followed by substrate addition and measured after 1 hr by TR-FRET assay. Summed up:
as §2
With `CC1=C(C(=O)Nc2ccc3[nH]nc(C)c3c2)[C@@H](C)n2nnnc2N1C`, the concentration for half-maximal inhibition (IC50) turned out to be 0.82 nM.
The compound `CC1=C(C(=O)Nc2ccc3[nH]ncc3c2)[C@@H](C)n2nnnc2N1C` showed an IC50 of 1.64 nM.
Compound `CC1=C(C(=O)Nc2ccc3[nH]nc(-c4ccccc4)c3c2)C(C)(C)n2nnnc2N1C` showed an IC50 of less than 0.2 nM.
On the same count and under the same terms, the result for `CC1=C(C(=O)Nc2ccc3[nH]nc(-c4ccnc(N5CCOCC5)c4)c3c2)C(C)(C)n2nnnc2N1C` reads less than 0.2 nM.

The species entered for the next test is Homo sapiens. The test can be described thus: Selectivity ratio of IC50 for inhibition of human wild type LRRK2 expressed in HEK293 cells assessed as reduction in pS1292 phosphorylation to IC50 for inhibition of human LRRK2 G2019S mutant expressed in HEK293 cells assessed as reduction in pS1292 phosphorylation. Type of test: cell-based. The procedure, abridged: as §1
For `CC1=C(C(=O)Nc2ccc3[nH]nc(C)c3c2)[C@@H](C)n2nnnc2N1C`, the Ratio IC50 amounted to 20.
As for `CC1=C(C(=O)Nc2ccc3[nH]ncc3c2)[C@@H](C)n2nnnc2N1C`, the Ratio IC50 turned out to be 21.
`CC1=C(C(=O)Nc2ccc3[nH]nc(-c4ccccc4)c3c2)C(C)(C)n2nnnc2N1C`: the Ratio IC50 turned out to be 71.
Same read-out and setting: under `CC1=C(C(=O)Nc2ccc3[nH]nc(-c4ccnc(N5CCOCC5)c4)c3c2)C(C)(C)n2nnnc2N1C` stands 34.
